As a reminder, the IC50 is the concentration that inhibits the measured activity by half.

This note sets out measurements from ChEMBL document CHEMBL1136888, “Design, synthesis, and biological evaluation of novel diarylalkyl amides as TRPV1 antagonists” (Bioorg Med Chem, 2009).

A value given as a limit tells only on which side of the number the result lay.

Transient receptor potential cation channel subfamily V member 1, sequence (O35433 whole entry): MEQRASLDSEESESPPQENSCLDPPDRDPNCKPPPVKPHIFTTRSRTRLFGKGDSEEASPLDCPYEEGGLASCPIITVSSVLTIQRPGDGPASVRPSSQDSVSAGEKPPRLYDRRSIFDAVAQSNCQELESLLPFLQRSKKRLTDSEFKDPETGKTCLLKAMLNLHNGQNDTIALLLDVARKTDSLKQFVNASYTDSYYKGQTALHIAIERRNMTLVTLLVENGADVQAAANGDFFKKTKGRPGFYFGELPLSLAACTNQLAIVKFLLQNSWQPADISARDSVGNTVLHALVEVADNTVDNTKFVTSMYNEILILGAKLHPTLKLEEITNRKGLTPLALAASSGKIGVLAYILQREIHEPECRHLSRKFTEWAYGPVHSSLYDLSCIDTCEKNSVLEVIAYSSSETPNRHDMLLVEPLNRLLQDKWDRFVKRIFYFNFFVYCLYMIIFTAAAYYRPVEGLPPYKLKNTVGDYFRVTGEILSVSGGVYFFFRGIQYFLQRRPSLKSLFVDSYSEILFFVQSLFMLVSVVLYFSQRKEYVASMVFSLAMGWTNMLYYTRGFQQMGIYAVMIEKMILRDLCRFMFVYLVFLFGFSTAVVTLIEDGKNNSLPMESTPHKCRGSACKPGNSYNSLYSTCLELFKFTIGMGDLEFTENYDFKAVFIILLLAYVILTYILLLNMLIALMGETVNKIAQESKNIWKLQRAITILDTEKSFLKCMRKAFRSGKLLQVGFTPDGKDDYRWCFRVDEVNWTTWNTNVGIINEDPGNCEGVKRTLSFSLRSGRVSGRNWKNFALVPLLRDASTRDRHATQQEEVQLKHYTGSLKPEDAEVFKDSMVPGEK

In this test the target is Transient receptor potential cation channel subfamily V member 1 (Rattus norvegicus, UniProt O35433). Kind of test: Antagonist activity at TRPV1 in Sprague-Dawley rat DRG neuron assessed as reduction of capsaicin-stimulated 45Ca2+ uptake. Format: functional. The method in brief:
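Neonatal Sprague-Dawley rat DRG neurons (all spinal levels) dissociated with collagenase/trypsin and cultured 3 days with C6 glioma-conditioned medium. Washed in HEPES (10 mM, pH 7.4) Ca/Mg-free HBSS. Exposed to 45Ca2+ plus 0.5 µM capsaicin with compound for 10 min at room temperature. Cells washed, SDS-lysed, scintillation counted.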
Turning to `CC1(c2ccc(CCC(=O)NCc3cc(F)c(NS(C)(=O)=O)c(C#N)c3)cc2)CC1`, the IC50 was 210 nM.
To `CC1(C)Cc2cc(/C=C/C(=O)NCc3ccc(NS(C)(=O)=O)c(F)c3)ccc2O1` belongs 4300 nM; to `CC1(C)Cc2cc(CCC(=O)NCc3ccc(NS(C)(=O)=O)c(F)c3)ccc2O1`, more than 10000 nM.
In the case of `CC(C)(C)c1cc(/C=C/C(=O)NCc2ccc(NS(C)(=O)=O)c(F)c2)c2c(c1)CCO2` it was 1500 nM.
For the compound `CC1(C)CCC(C)(C)c2cc(CCC(=O)NCc3ccc(NS(C)(=O)=O)c(F)c3)ccc21`, the IC50 worked out at 180 nM.
With `CS(=O)(=O)Nc1ccc(CNC(=O)/C=C/c2ccc(I)cc2)cc1F`, the IC50 was more than 10000 nM.
In the case of `CC1(C)CCc2cc(/C=C/C(=O)NCc3ccc(NS(C)(=O)=O)c(F)c3)ccc2O1` it was 1400 nM; in that of `CC(C)(C)c1ccc(CCC(=O)NCc2ccc(NS(C)(=O)=O)c(F)c2)cc1`, 170 nM; in that of `CC(C)(C)c1ccc(CNC(=O)CCc2ccc(NS(C)(=O)=O)c(F)c2)cc1`, 2800 nM.
In the case of `CC1(C)CCC(C)(C)c2cc(CCC(=O)NCc3cc(F)c(NS(C)(=O)=O)c(C#N)c3)ccc21`, the IC50 turned out to be 57 nM.
In the case of `CS(=O)(=O)Nc1ccc(CNC(=O)CCc2ccc(CC3CC3)cc2)cc1F`, the IC50 amounted to 360 nM.
For `CS(=O)(=O)Nc1ccc(CNC(=O)CCc2cc(C(F)(F)F)cc(C(F)(F)F)c2)cc1F`, the IC50 was 2500 nM.
As to `CS(=O)(=O)Nc1ccc(CNC(=O)CCc2ccc(Br)cc2)cc1F`, the 50% inhibitory concentration (IC50) is more than 10000 nM.
Consider `CC1(c2ccc(/C=C/C(=O)NCc3ccc(NS(C)(=O)=O)c(F)c3)cc2)CC1`, for which the IC50 came to 390 nM.
In the case of `CC(C)Cc1ccc(CCC(=O)NCc2ccc(NS(C)(=O)=O)c(F)c2)cc1` it was 640 nM.
For `CC1(C)CCC(C)(C)c2cc(/C=C/C(=O)NCc3ccc(NS(C)(=O)=O)c(F)c3)ccc21`, the IC50 worked out at 340 nM.
For `CC1(C)CCc2cc(CCC(=O)NCc3ccc(NS(C)(=O)=O)c(F)c3)ccc2O1`, the IC50 amounted to 7200 nM.
As for `CC(C)(C)c1cc2c(c(CCC(=O)NCc3ccc(NS(C)(=O)=O)c(F)c3)c1)OCC2`, the IC50 stood at 5000 nM.
Take `CC(C)(C)c1cc(CCC(=O)NCc2ccc(NS(C)(=O)=O)c(F)c2)cc(C(C)(C)C)c1`: the IC50 worked out at 200 nM.
For the compound `CC(C)Oc1ccc(CCC(=O)NCc2ccc(NS(C)(=O)=O)c(F)c2)cc1`, the IC50 was more than 10000 nM.
With `CC(C)(C)c1ccc(CCC(=O)NCc2cc(F)c(NS(C)(=O)=O)c(C#N)c2)cc1`, the IC50 came out at 85 nM.
In the case of `CC(C)(C)c1cc(/C=C/C(=O)NCc2ccc(NS(C)(=O)=O)c(F)c2)c2c(c1)CCCO2` it was 920 nM; in that of `CS(=O)(=O)Nc1ccc(CNC(=O)CCc2ccc(C(F)(F)F)cc2)cc1F`, 4600 nM.
Turning to `CC(C)(C)Oc1ccc(CCC(=O)NCc2ccc(NS(C)(=O)=O)c(F)c2)cc1`, the concentration for half-maximal inhibition (IC50) was more than 10000 nM.
On to `CC(C)(C)c1cc2c(c(CCC(=O)NCc3ccc(NS(C)(=O)=O)c(F)c3)c1)OCCC2`, for which the IC50 worked out at 280 nM.
In the case of `CS(=O)(=O)Nc1ccc(CNC(=O)CCc2ccccc2)cc1F` it was more than 10000 nM.
As to `CC(C)(C)c1ccc(CNC(=O)NCc2ccc(NS(C)(=O)=O)c(F)c2)cc1`, the IC50 is 710 nM.
